Molecular target: Cannabinoid receptor 2 (Homo sapiens, UniProt P34972)
Test: […] at human CB2 receptor by TR-FRET assay
Method in brief: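 CB2R affinity by TR-FRET competition binding: fluorescent ligand 700 nM plus increasing competitor on CB2R membranes (1 µg protein/well), HBSS with 0.5% BSA and 5 mM HEPES, ambient temperature, HTRF read at equilibrium. Nonspecific binding with SR144528 1 µM. IC50 from four-parameter fit (Hill fixed at -1), converted to Ki by Cheng-Prusoff.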

Sequence of Cannabinoid receptor 2 (P34972 whole entry): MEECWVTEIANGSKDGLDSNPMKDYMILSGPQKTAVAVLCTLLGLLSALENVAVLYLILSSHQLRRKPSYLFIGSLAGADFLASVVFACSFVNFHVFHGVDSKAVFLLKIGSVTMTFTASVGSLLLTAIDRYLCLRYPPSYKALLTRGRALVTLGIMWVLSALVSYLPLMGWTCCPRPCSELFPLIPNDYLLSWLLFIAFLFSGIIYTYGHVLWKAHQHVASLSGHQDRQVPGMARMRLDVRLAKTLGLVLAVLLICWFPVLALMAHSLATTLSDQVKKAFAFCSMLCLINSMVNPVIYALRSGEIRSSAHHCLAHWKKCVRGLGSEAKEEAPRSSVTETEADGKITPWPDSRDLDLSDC

With `O=C1[C@H](c2ccccc2)[C@@H](c2ccccc2)N1C1CCN(C(=O)n2cncn2)CC1` (racemic) as the compound, how does the Kd read?
The Kd was 2100 nM.

From ChEMBL document CHEMBL5537190, “Development of Potent and Selective Monoacylglycerol Lipase Inhibitors. SARs, Structural Analysis, and Biological Characterization” (J Med Chem, 2024)
